Assay results reported in ChEMBL document CHEMBL2176934 (J Med Chem, 2012).
Active and inactive are the calls of the source. The calls are words filed in the database; no cut-off is given here.

What was measured:
[1] = Inhibition of LPA-induced proliferation of HLF incubated for 1 hr prior to LPA-challenge measured after 48 hrs by BrdU incorporation assay; conditions: Homo sapiens
[2] = Inhibition of LPA-induced proliferation of HLF at 1 uM incubated for 1 hr prior to LPA-challenge measured after 48 hrs by BrdU incorporation assay; type: functional; conditions: Homo sapiens
Procedure, shortened: (§1)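 NHLFs (passages 5–9) seeded on collagen I at 5 × 10³ cells/well overnight in complete medium, then starved 24 h in basal medium with 0.1% FBS and 0.1% fatty acid-free BSA. Stimulated with LPA (18:1) 15 μM in the presence of antagonist; proliferation read as BrdU incorporation with a commercial kit.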

[3] = molecular target: T1, Lysophosphatidic acid receptor 1 (Homo sapiens, UniProt Q92633); test: Antagonist activity at human recombinant LPA1 expressed in chem-1 cells assessed as inhibition of LPA-induced intracellular calcium mobilization at 30 uM incubated for 30 mins prior to LPA-challenge measured over 100 secs by FLIPR assay; type: functional, cell-based
Procedure, shortened: (§2)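 Calcium-optimized Chem-1 cells stably expressing human LPA1 or LPA3 (parental line with ionomycin as counterscreen), seeded 10,000/well the day before. Calcium-4 dye in HBSS/20 mM HEPES/2.5 mM probenecid loaded 30 min at 37 °C; compound added, 30 min at room temperature in the dark; LPA (18:1) 1 μM final. Peak fluorescence read over 100 s; IC50 from 10-concentration 4-parameter logistic fit, mean of at least three runs.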

[4] = Inhibition of Cytochrome P450; type: ADME
[5] = molecular target: Voltage-gated inwardly rectifying potassium channel KCNH2 (Homo sapiens, UniProt Q12809); test: Inhibition of human ERG
Plasma = test: Ratio of plasma concentration of AM095 to plasma concentration of compound in C57BL6/J mouse at 100 mg/kg, po dosed 2 hrs prior to LPA-challenge by LC/MS spectrometry; type: ADME, organism-based; design: dose 100 mg/kg, route oral; conditions: in vivo
Procedure, shortened: (§3)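 Male C57BL6/J mice, 7–9 weeks old, given compound orally 2 h before intravenous LPA 100 μg/mouse (in 0.1% fatty acid-free BSA). Killed 3 min after LPA; EDTA plasma histamine measured by ELISA and plasma drug levels by LC/MS. n = 5–8 mice, mean ± SEM; one-way ANOVA with Dunnett's test versus LPA vehicle control.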

Mus musculus = test: Antifibrosis activity in C57BL6/J mouse assessed as inhibition of LPA-stimulated histamine release at 100 mg/kg, po dosed 2 hrs prior to LPA-challenge by ELISA; type: functional, organism-based; design: dose 100 mg/kg; procedure, shortened: as §3
[6] = molecular target: T1, Lysophosphatidic acid receptor 1; test: Antagonist activity at LPA1 in human lung fibroblasts assessed as inhibition of LPA-induced contraction after 18 hrs by 3D collagen gel contraction assay; type: functional
Procedure, shortened: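 NHLFs (healthy nonsmoking donors, passages 5–9) at 2.5 × 10⁵ cells/well, mixed 1:4 with collagen lattice; gels polymerized 2 h at 37 °C, then basal medium with 0.1% FBS, 0.1% fatty acid-free BSA and vehicle or antagonist added. Gels detached, LPA (18:1) 15 μM added; after 18 h, contraction quantified by gel disc weight.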

[7] = molecular target: T2, Lysophosphatidic acid receptor 3 (Homo sapiens) (UniProt Q9UBY5); test: Antagonist activity at human recombinant LPA3 expressed in chem-1 cells assessed as inhibition of LPA-induced intracellular calcium mobilization at 30 uM incubated for 30 mins prior to LPA-challenge measured over 100 secs by FLIPR assay; type: functional, cell-based; procedure, shortened: as §2
T2 sequence (whole entry): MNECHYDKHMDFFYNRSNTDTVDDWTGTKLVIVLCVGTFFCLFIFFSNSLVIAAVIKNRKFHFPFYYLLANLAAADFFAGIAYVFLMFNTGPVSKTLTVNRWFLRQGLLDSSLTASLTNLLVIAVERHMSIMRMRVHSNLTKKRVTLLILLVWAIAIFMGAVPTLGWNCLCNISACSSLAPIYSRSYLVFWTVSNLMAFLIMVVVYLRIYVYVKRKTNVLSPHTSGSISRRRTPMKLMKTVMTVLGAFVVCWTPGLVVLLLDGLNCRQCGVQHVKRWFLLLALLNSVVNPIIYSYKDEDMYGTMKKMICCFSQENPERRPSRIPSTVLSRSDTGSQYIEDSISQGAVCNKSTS

[8] = Inhibition of LPA-induced proliferation of HLF at 10 uM incubated for 1 hr prior to LPA-challenge measured after 48 hrs by BrdU incorporation assay; type: functional; conditions: Homo sapiens; procedure, shortened: as §1
[9] = molecular target: T3, Lysophosphatidic acid receptor 3 (Homo sapiens, UniProt Q9UBY5); test: Antagonist activity at human recombinant LPA3 expressed in chem-1 cells assessed as inhibition of LPA-induced intracellular calcium mobilization incubated for 30 mins prior to LPA-challenge measured over 100 secs by FLIPR assay; type: functional, cell-based; procedure, shortened: as §2
T3 sequence (Q9UBY5 whole entry): T2 sequence (whole entry)

Chain of Voltage-gated inwardly rectifying potassium channel KCNH2 (Q12809 whole entry): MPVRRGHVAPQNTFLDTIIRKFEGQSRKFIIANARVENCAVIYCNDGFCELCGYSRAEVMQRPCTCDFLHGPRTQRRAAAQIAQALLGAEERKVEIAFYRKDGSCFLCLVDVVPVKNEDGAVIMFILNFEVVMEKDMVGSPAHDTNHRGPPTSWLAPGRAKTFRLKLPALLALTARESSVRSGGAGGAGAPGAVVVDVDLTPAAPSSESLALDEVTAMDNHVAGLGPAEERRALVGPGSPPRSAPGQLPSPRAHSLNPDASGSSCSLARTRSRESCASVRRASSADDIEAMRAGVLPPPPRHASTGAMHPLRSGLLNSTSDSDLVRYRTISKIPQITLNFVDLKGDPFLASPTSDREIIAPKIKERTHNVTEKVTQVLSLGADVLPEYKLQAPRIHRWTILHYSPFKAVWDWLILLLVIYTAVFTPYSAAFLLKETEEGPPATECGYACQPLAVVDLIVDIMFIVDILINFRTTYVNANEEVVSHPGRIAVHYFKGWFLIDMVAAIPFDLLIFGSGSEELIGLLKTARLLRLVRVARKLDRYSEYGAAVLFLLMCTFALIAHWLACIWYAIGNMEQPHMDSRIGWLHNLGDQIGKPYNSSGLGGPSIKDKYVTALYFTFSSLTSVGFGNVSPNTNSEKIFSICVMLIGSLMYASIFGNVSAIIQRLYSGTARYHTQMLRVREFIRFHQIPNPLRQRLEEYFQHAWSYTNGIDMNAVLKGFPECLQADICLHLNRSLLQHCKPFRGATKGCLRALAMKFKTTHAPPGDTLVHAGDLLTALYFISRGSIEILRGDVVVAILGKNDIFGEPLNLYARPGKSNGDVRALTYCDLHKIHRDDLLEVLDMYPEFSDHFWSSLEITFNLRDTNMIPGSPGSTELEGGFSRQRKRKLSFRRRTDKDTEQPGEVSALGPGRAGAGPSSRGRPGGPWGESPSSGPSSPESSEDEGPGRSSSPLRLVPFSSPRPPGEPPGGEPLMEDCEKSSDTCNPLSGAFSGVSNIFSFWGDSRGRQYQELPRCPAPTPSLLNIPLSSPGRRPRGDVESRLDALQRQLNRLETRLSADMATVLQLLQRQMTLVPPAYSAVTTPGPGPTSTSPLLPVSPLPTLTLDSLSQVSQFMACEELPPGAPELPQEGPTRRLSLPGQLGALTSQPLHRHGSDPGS
T1 sequence (Q92633 whole entry): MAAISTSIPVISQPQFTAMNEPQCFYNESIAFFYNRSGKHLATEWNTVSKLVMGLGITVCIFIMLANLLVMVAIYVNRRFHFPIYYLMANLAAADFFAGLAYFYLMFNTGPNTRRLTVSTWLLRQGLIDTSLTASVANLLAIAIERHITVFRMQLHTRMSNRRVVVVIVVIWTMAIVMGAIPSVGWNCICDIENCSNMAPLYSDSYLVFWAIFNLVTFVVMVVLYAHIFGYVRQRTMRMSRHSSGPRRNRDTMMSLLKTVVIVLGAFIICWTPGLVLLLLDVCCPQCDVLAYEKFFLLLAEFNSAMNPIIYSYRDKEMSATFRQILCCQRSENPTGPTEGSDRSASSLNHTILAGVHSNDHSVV

SMILES | inhibition [3] [%] | inhibition (INH) [4] | inhibition [6] | IC50 [9] [nM] | IC50 [1] [nM] | inhibition (INH) [5] | inhibition (Mus musculus) | also measured
Cc1nnn(-c2ccc(-c3ccc(C4(C(=O)O)CC4)cc3)cc2)c1NC(=O)O[C@H](C)c1ccccc1 |  | Not Active | Dose-dependent effect |  | 4 | Not Active | Active | Ratio (Plasma): > 65; inhibition [7]: 20%
Cc1noc(-c2ccc(-c3ccc(CC(=O)O)cc3)cc2)c1NC(=O)O[C@H](C)c1ccccc1 |  |  |  |  |  |  | Active | 
Cc1csc2c(N[C@@H](C)CN3CCN(S(=O)(=O)c4ccc(Cl)c(Cl)c4)CC3)ncnc12 |  |  | inactive |  |  |  |  | inhibition at 10 µM [8]: < 50%
CC(OC(=O)Nc1c(-c2ccc(F)cc2)cnn1C)c1ccccc1Cl (racemic) | > 97 | Not Active |  | > 30000 |  | Not Active |  | 

More lines, main results first:

inhibition [3] [%] | inhibition (INH) [4] | inhibition [6] | IC50 [9] [nM] | SMILES | IC50 [1] [nM] | inhibition (INH) [5] | inhibition (Mus musculus) | also measured
> 97 | Not Active |  |  | C[C@@H](OC(=O)Nc1c(-c2ccccc2F)cnn1C)c1ccccc1Cl | 810 | Not Active |  | inhibition at 1 µM [2]: > 50%
> 97 | Not Active |  | > 30000 | CC(OC(=O)Nc1c(-c2ccccc2)cnn1C)c1ccccc1Cl (racemic) |  | Not Active |  | 
